Source: the EternaBench riboswitch data

Test system: MS2 coat protein
Assay: apparent Kd, MS2 coat protein; higher = weaker binding; RNA-MaP array; FMN 200 µM where present
Outline: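 Stalled E. coli RNA polymerase produced the designs on Illumina sequencing-chip clusters. SNAP-549-labelled MS2 coat protein was added from 0.7 or 1.5 nM, doubling to 3 µM, without and then with constant ligand, in 100 mM Tris-HCl pH 7.5, 80 mM KCl, 4 mM MgCl2, BSA, DTT, yeast tRNA and Tween-20. The apparent Kd is the median of filtered per-cluster fits of green signal normalised to red-channel RNA signal and control-cluster median Fmax.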

[1] = designed as: OFF switch for flavin mononucleotide, no ligand
[2] = ligand present: flavin mononucleotide, designed as: OFF switch for flavin mononucleotide
[3] = designed as: ON switch for flavin mononucleotide, no ligand
[4] = ligand present: flavin mononucleotide, designed as: ON switch for flavin mononucleotide

Sequence	apparent Kd [1]	apparent Kd [2]	apparent Kd [3]	apparent Kd [4]
AUUAUUUUCGAAGGAUAUGGAUACAUGAGGAUCACCCAUGUAUAAAAUGAGAUCUAUUAUAUGAUCCAGAAGGUCGUUGUUUAU	35.6 nM	68.8 nM	–	–
AUUGCUCGAGAGAAGGGAACAUGAGGAUCACCCAUGUUACCUCACCUGGUGACGGAACUCCAAGUUCAGGAUAUCUCGAACGAU	5.63 nM	8.13 nM	–	–
AUUGGGACAUGAGGAUCACCCAUGUACGCAGUGGGUAGAUCACAGGAUAUGCGAAGUGUGUGAGAGCAGAAGGGUGAGUACUUA	–	–	343 nM	59.5 nM
AUUGGUGAGUAGAAGGUACGAUAUUAGUUAUAGUAAGGAUAUACUAACAUGAGGAUCACCCAUGUAUAAAUGGAUAAAUUAUCU	–	–	11.7 nM	8.98 nM
AUUUAAAUGUCAGGAUAUGGUAGAUUAUUCUUAUCAGAAGGGAUAAUUAUACUCAAGUACAUGAGGAUCACCCAUGUUAAAUCA	–	–	10.3 nM	10.3 nM
AUUUAUGGCCAGAAGGACAUGAGGAUCACCCAUGUAGGAUAUGGACGAUUUUGCUCGGCGGCUUGUUUAGGAAGCACCGGUGGU	–	–	10.7 nM	6.85 nM
AUUUAUGUCAUAGGAUAUAUAAAUAAAUUUAUAACAUGAGGAUCACCCAUGUACUUGGGUAUUAGGUAGAAGGAUGAUAAGAAU	–	–	572 nM	254 nM
AUUUCGACCACAGGAUAUGUUUGACCGAUACUUACAGAAGGGUGGUCCACGCGCACAAGCACAUGAGGAUCACCCAUGUAACGA	–	–	20.1 nM	60.7 nM
AUUUGAAUCGUAGGAUAUCGCUUAAAUUUACCACGAGAAGGACGAACAUGAGGAUCACCCAUGUAACAUGGUGAAGAUAAUUUG	31.6 nM	120 nM	–	–
AUUUGAAUCGUAGGAUAUCGCUUAAAUUUACCACGAGAAGGACGAACAUGAGGAUCACCCAUGUAACAUGGUGUAGAUAAUUUG	159 nM	440 nM	–	–
AUUUUAUAAUAGAAGGAAGACUUCAUGAGGAUCACCCAUGUGUUGGUACUUAGGAUAUGUAAUAACAUGAGGAUCACCCAUGUC	–	–	25.6 nM	26.1 nM
AUUUUAUAAUAGAAGGAGGACUUCAUGAGGAUCACCCAUGUGUUAGUACCUAGGAUAUGUAAUAACAUGAGGAUCACCCAUGUC	–	–	49.5 nM	40.3 nM
CAACAGUCAGGAUAUGCAAAAAAAAAAAAAAAAAAAAAAAAGCAGAAGGGACAUGAGGAUCACCCAUGUUGUCG	30 nM	16.7 nM	–	–
CAACCAGUGAAGGAUAUCAUCGAGGCUCGGCAUUGAGAAGGUUACACAUGAGGAUCACCCAUGUGGUUUCGUUC	14.5 nM	14.7 nM	–	–
CAACUCGGAGGAUAUAGCUGUUCUAACAUGAGGAUCACCCAUGUGCAGUUCCUUGUUAGGCUAGAAGGCCGGUAUA	40.6 nM	99.1 nM	–	–
CAACUGAGCGUAAAUUACCUGAACAUGAGGAUCACCCAUGUGGAGGAUAUUGACUUAGCAAAACUCGAGAAGGCCACUGGGAUG	39 nM	18.2 nM	–	–
CAAGACAUUCGAAACUGCCGGCCGCAGGAUAUGGGUCGUUUAUACAUGAGGAUCACCCAUGUCGCCUAGAAGGGCGGCUGGGUC	–	–	174 nM	17.6 nM
CAAGCGGGAGGAUAUACAGGGUUGUCCGAAAAUCGCCAGCCACAUGAGGAUCACCCAUGUAGAAGGCCUAUAGA	53 nM	23.9 nM	–	–
CAAUGGGCGGUAGGAUAUCCGGUGUUUGGCAAAGGAGAAGGACUCACCAUACAUGAGGAUCACCCAUGUGAAGCGGGUCCUCAA	8.48 nM	10.1 nM	–	–
CACAGGGAUUCAGGAUAUAUUAGCCGAGGCCGCGUAGAAGGGAAAUCCUGACAUGAGGAUCACCCAUGUCGACCCGCCUUCCAU	–	–	48.6 nM	48.5 nM
CACAUGGUUACAGGAUAUGUUAGGUUGCUGUUUAUUGGAUAUUAAAUUAUUACAGAAGGGUAAUACAUGAGGAUCACCCAUGUG	–	–	129 nM	29.4 nM
CACCGUUACAGAGGAUAUGAUACAUGAGGAUCACCCAUGUAAUAAAUGAGAAUUUCGAAUGUACCUCAGAAGGCUGGAACCGGC	40.4 nM	83.2 nM	–	–
CACCGUUAGAGAGGAUAUCGUACAUGAGGAUCACCCAUGUAAUAAAUGAGAAUUUCGGAUGUCUGCGAGAAGGCUCGAAUCGGC	34.6 nM	27.9 nM	–	–
CACGAAGGAGGAUAUAUUAAGGCAGAUCCUAUACAUCGGUUACAUGAGGAUCACCCAUGUAGAAGGCCUACAAA	49 nM	185 nM	–	–
CACGGAUAGUAGAAGGGUGACAUGAGGAUCACCCAUGUACACAUGCGUAUUAAAGUAUGUGAUACACAGGAUAUACUAUCCGUG	–	–	76.3 nM	321 nM
CACUCAUGUCUAGGAUAUGAGUGACAAGCGCGAAGUUUUUUCGGCGCUAGCUCAGAAGGAGACAUGAGGAUCACCCAUGUAAGG	69.1 nM	18.2 nM	–	–
CACUCGUGUCUAGGAUAUGAGUGACAAGCGCGAGAUUUUCUCGCCGCUAGCUCAGAAGGAGACAUGAGGAUCACCCAUGUAAGG	59.7 nM	12.5 nM	–	–
CACUGCAUGUAAGGAUAUCGACUGGAUAACAGUCGAGAAGGUACAUGAGGAUCACCCAUGUAAGCAGUGAAUAAUAAUAAUAAU	13.2 nM	25.2 nM	–	–

Sequence	apparent Kd [1]	apparent Kd [2]	apparent Kd [3]	apparent Kd [4]
CACUUCCCGUCAGGAUAUCGCCGUAGGUCCUCGGGUCUCGCCGUCAUACAUGAGGAUCACCCAUGUGAGAAGGGACGGGUUUCA	16.4 nM	107 nM	–	–
CAGAAGUCAGGAUAUGCAUGGCGGGACUUGCGUCGUGGCGUGCAGAAGGGACAUGAGGAUCACCCAUGUGGAGG	171 nM	222 nM	–	–
CAGAUCGGCGCAGGAUAUGUCGACAUGAGGAUCACCCAUGUAAACCUUGUCUGGUCCGGUGUGUGACAGAAGGGUGUCGGCCAU	31.5 nM	30.9 nM	–	–
CAGCGAAAGCUGAAUCUGUAGAGAGAGGAUAUACGUCAUAAGAUGCAUACAUGAGGAUCACCCAUGUAGAAGGCUCUCUACAGU	5.68 nM	6.7 nM	–	–
CAGCGAUAGCUGAAUGGUACAUCCGAGGAUAUUCAUAAACAACAUGAGGAUCACCCAUGUAAUUGGGAGAAGGCGGAUGUACCU	–	–	23.1 nM	5.97 nM
CAGCGAUAGCUGAAUGGUACAUGGGAGGAUAUGGGUUGAACAUGAGGAUCACCCAUGUUAUAAUACUAGAAGGCCCAUGUACCU	–	–	16.6 nM	5.45 nM
CAGCGCUGUCGAGAGGAUAUGCGGUGAUGGACAUGAGGAUCACCCAUGUUAGCGACAGCAUUACGGUAGAAGGCUUCACAGCUGC	–	–	51.5 nM	202 nM
CAGCGCUGUCGAGAGGAUAUGCGGUGAUGGACAUGAGGAUCACCCAUGUUAGCGAUAGCAUUACGGUAGAAGGCUCUGCAGCUGC	–	–	128 nM	21 nM
CAGCGCUGUCGAGAGGAUAUGCGGUGAUGGACAUGAGGAUCACCCAUGUUAGCGAUGGCAUUACGGUAGAAGGCUCUACAGCUGC	–	–	40.3 nM	16.4 nM
CAGGACAGAGGAUAUACAUAGAUACAGAUUCAUGUAGAACUACAUGAGGAUCACCCAUGUAGAAGGCUGUCCUG	29.5 nM	300 nM	–	–
CAGGAUAGAGGAUAUGCAUAGAUACAGAUUCAUGUAAUCCUACAUGAGGAUCACCCAUGUAGAAGGCUAUCCUG	15.1 nM	35 nM	–	–
CAGGGUAGAGGAUAUACGUAGGUACAGAUCUGUGUGUUCCUACAUGAGGAUCACCCAUGUAGAAGGCUAGCCUG	89.7 nM	324 nM	–	–
CAGGUGUUAGGAUAUCGGAGGUUGAGGCAGACGGGAAUAUUCGAGAAGGAACAUGAGGAUCACCCAUGUAGUAG	22.8 nM	24.8 nM	–	–
CAGUAAGUAUUGCGAGGGUAGGAGCAGGAUAUCCCAUUGGCCCUCACAUGAGGAUCACCCAUGUGGGAGAAGGGCUAUUACGUC	9.11 nM	22.5 nM	–	–
CAGUACUGAGGAUAUACAUGAGGAUCACCCAUGUGCUUUAGCUAGGAUACUAGCACCAGUAGAAGGCAGUACUG	10.6 nM	23.8 nM	–	–
CAGUACUGAGGAUAUACAUGAGGAUCACCCAUGUGCUUUAGCUAGGAUACUAGCAUCAGUAGAAGGCAGUACUG	12.8 nM	29.4 nM	–	–
CAGUACUGAGGAUAUACAUGAGGAUCACCCAUGUGUUCCAGCUAGGUAACUAGCAAAAGUAGAAGGCAGUACUG	23.6 nM	321 nM	–	–
CAGUACUGAGGAUAUACAUGAGGAUCACCCAUGUGUUCGAUACUAGUGAGGUCGAUUAGUAGAAGGCAGUACUG	21.3 nM	248 nM	–	–
CAGUAUUUCGAAGGAUAUGGUUACAUGAGGAUCACCCAUGUAUUUUUUGUGAUCUUAAAAUUGAUCCAGAAGGUCGUAUAACUG	101 nM	232 nM	–	–
CAGUCUACAGGAUAUACAUGAGGAUCACCCAUGUAAAUUCACUUUCGAUAGUCUACAUGUAGAAGGGUAGACUG	15.5 nM	18.6 nM	–	–
CAGUCUACAGGAUAUACAUGAGGAUCACCCAUGUGUAUUCACUUUCAGUAGUCUUUAUGUAGAAGGGUAGACUG	15.9 nM	26.7 nM	–	–
CAGUGCAAUGUAGGAUAUGCUCAGGAUAACUGAGCAGAAGGACAUGAGGAUCACCCAUGUAAAAUGAAAGAUAAUAAAGCACUG	16.6 nM	49.9 nM	–	–
CAUAACUUUUCUCAUGUAAACAUGAGGAUCACCCAUGUAAUGAGAAGGAGGAGGAAGAGAGAAUCCUAGGAUAUCAGAAUUGUU	6.41 nM	6.84 nM	–	–
CAUACACAUGAGGAUCACCCAUGUGAGGAUAUGCGUACGUUGUCAGUAGGCGACGUGCGCAGAAGGCGCGUGUU	60.5 nM	47.7 nM	–	–
CAUAUGUGAGGAUAUGACAAUGGUAUCUUCGGAUACCAUUGUCAGAAGGCACAUGAGGAUCACCCAUGUGGAUC	222 nM	30.7 nM	–	–
CAUCAUGCGUCUAAGGAUAUGUCUCACAAGACAUGAGGAUCACCCAUGUAGAAUAAAUAAAUGAUGCAGAAGGUGGAGCGCAUGC	–	–	343 nM	57.4 nM
CAUCUUGUGUGAGGAUAUAAUGAUAAGAGGACAUUAGAAGGCACAUGAGGAUCACCCAUGUGGCCAGGUCGGCGGCUCCAUAUA	11.4 nM	17.3 nM	–	–
